Measured values from article PMC3870048 (Pharmaceutical research, 2013).
Values after ≈ are worked out from the molar mass of the structure shown. Read-outs that look alike come from different tables or passages of the source.

Experiments:
[1] = Donor solution solubility determination; type: physicochemical; settings: saturation solubility in 0.3 M acetate buffer pH 5.0 containing 10% propylene glycol, 32°C
[2] = Stability of codrugs in 0.3 M acetate buffer pH 5.0 at 32°C; type: physicochemical; settings: 0.3 M acetate buffer pH 5.0, 32°C
Method in brief: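 Codrug was predissolved in ACN and spiked into prewarmed buffer (<1% ACN). 100 μl aliquots were taken at intervals, quenched with 900 μl ACN and held at -80°C. Analysis was by C18 HPLC-UV with ACN:acidic aqueous (70:30, pH 3.0) mobile phase and standards of 100–10,000 ng/ml. Data were fit to pseudo first-order kinetics; triplicate.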

[3] = earlier proof of concept study; cited from earlier work
[4] = in 43% PG, 43% ethanol containing solution; data previously reported; cited from earlier work
[5] = In vitro diffusion studies across microneedle-treated skin; type: in vitro ADME, Yucatan miniature pig; settings: skin at end of 48 h diffusion experiment
Method in brief: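 Yucatan minipig skin, dermatomed 1.4-1.8 mm, pierced 20 times with a 5-needle array (100 pores per 0.95 cm2 area). Flow-through cells held at 32°C. Donor: 250 μl of excess drug in 0.3 M acetate pH 5.0 with 10% PG. Receiver: pH 7.4 water with 20% ethanol, 1.5 ml/h. At 48 h the permeation area was minced and extracted overnight in 10 ml ACN at 32°C, then analysed by HPLC; n≥3.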

SMILES | Solubility [1] | Pseudo first order rate constant (k) [2] | Stability (approx. half-life) [2] | formulation half-life [3] | Solubility [4] | NTX and DIC (parent drugs) in the skin [5]
Cl.O=C(Cc1ccccc1Nc1c(Cl)cccc1Cl)Oc1ccc2c3c1O[C@H]1C(=O)CC[C@@]4(O)[C@@H](C2)N(CC2CC2)CC[C@]314 [Codrug I (hydrochloride salt)] | 83.8 ± 15.4 mM | – | – | – | – | –
O=C(Cc1ccccc1Nc1c(Cl)cccc1Cl)O[C@@H]1CC[C@@]2(O)[C@H]3Cc4ccc(O)c5c4[C@@]2(CCN3CC2CC2)[C@H]1O5 [Codrug II] | – | 0.0052 days ^−1 | 130.88 ± 4.94 days | – | – | –
O=C(Cc1ccccc1Nc1c(Cl)cccc1Cl)Oc1ccc2c3c1O[C@H]1C(=O)CC[C@@]4(O)[C@@H](C2)N(CC2CC2)CC[C@]314 [Codrug I] | – | 0.0803 days ^−1 | 8.72 ± 1.05 days | 96 to 120 h | 7.23 mM (≈ 4480 µg/mL) | quantifiable
